Only some compounds are listed: those with a hit (about 2.2% of all), similar ones and a draw of the others.
G6PDH counter = L. mesenteroides G6PDH inhibition counter-screen; Purified L. mesenteroides G6PDH, diaphorase/resazurin coupled fluorescence, 45 min; inhibition, % at 5 µM; actives 0.12% (n = 200,000); in the data active = inhibition above about 50%
Diaph act CS = activates diaphorase or chemically reduces, flagging diaphorase assay artifacts. Diaphorase/resazurin coupled assay, resorufin fluorescence, 16 min; hits give high values; 1 = vehicle wells, 0 = NADH-free wells. activation factor at 20 µM. actives 0.005% (n = 190,000). AID 1229;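 active = diaphorase activity raised at least twofold by the compound at 20 µM; inactive = activation factor below 2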
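Material: Clostridium kluyveri diaphorase, purified enzyme; Quantity: enzyme 0.07 U/mL final; Medium: HEPES pH 7.4 buffer with MgCl2 and Tween 20; Dosing: single compound dose of 20 µM, 1% DMSO final; Schedule: 16 min reaction at room temperature; Measured by: red resorufin fluorescence at 544/590 nm excitation/emission.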
Diaph inh CS = inhibits diaphorase or chemically oxidizes, flagging diaphorase assay artifacts | diaphorase resazurin-to-resorufin fluorescence, NADH, 16 min; bacterial (C. kluyveri) enzyme, not human | inhibition, % at 20 µM | actives 0.69% (n = 190,000);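 active = primary screen inhibition at 20 µM above a set limit, cut at about 50% in these data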;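 also: plate controls were DMSO with full reaction for no effect and wells lacking NADH for full effect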
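controls = No-NADH positive control and DMSO neutral control | system = Clostridium kluyveri diaphorase enzyme | timing = reaction incubation of 16 min at room temperature | signal = resorufin fluorescence 544/590 nm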
PMI act hi M6P = activators of human phosphomannose isomerase at near-saturating mannose 6-phosphate; P34949; coupled PMI enzyme assay, resazurin fluorescence, 20 min; hits give high values; 1 = untreated enzyme, 0 = substrate-free blank; activation factor at 20 µM; actives 0.34% (n = 190,000); AID 1216;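 active = activation factor of 2 or more at 20 µM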
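Test system: human phosphomannose isomerase with PGI, G6PDH, diaphorase coupling enzymes; amount: 15 ng/mL PMI; incubation: enzyme reaction with compound 20 min at room temperature; technique: resorufin fluorescence (Ex 544/Em 590 nm) from resazurin via diaphorase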
ROMK mod = human ROMK K+ channel modulation, primary screen; P48048; Tet-inducible ROMK, thallium flux fluorescence; actives lie on both sides; B-score at 10 µM; actives 2% (n = 130,000);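 active = signal ratio slope over the read window, or its plate-corrected B-score, at least 3 SD from the plate mean, either direction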;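 also: B-score of the F/F0 ratio slope over 7 to 12 s after thallium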
Target sequence (P48048 whole entry, looked up): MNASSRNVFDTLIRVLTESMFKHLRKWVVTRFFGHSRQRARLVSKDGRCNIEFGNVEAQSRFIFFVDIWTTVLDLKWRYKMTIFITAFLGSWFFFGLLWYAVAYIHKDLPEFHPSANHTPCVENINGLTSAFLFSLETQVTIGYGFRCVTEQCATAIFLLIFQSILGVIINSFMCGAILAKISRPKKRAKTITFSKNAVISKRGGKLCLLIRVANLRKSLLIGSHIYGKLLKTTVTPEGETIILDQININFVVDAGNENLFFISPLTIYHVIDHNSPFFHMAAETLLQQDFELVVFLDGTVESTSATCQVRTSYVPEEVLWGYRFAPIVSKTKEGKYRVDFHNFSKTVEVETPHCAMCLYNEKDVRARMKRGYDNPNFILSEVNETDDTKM
PMI activator = phosphomannose isomerase (human) activation | purified human PMI, coupled resazurin fluorescence, 20 min; hits give high values; 1 = vehicle control, 0 substrate-free wells | activation factor at 20 µM | actives 0.005% (n = 190,000) | AID 1214;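 active = activation factor of 2 or more at 20 µM, relative to plate controls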
* marks the source's active call; other numbers are inactive results; nt = not tested or not shown.

SMILES	G6PDH counter	Diaph act CS	Diaph inh CS	PMI act hi M6P	ROMK mod	PMI activator
CCC(CC)C(=O)Nc1cccc(SC)c1	11	0.8	19	0.9	1.5	0.9
NC(=O)N1CCC2(CC1)NC(=O)N(c1ccccc1)N2	18	0.9	8	2.5*	-0.81	1.6
CCOC(=O)c1cnc(-n2nc(C)cc2C)nc1NC	12	0.9	9	0.8	nt	0.8
S=C1NC2=C(CCC/C2=C\c2ccccc2)C(c2ccccc2)N1 (centres undefined)	-8	0.9	11	2.4*	nt	1.6
Cc1ccc2[nH]c(=O)c3cc(C(=O)N4CCN(C(=O)c5ccco5)CC4)sc3c2c1	-6	0.4	60*	0.9	nt	0.9
O=C(NCCCN1CCOCC1)c1c(O)c2cc(Br)cc(Br)c2[nH]c1=O	12	0.9	11	1.1	-3.3*	1.1
C/C(=C\c1ccc2c(c1)OCO2)C(=O)c1c(C)cc(C)[nH]c1=O	10	1	1	1.1	0.96	1
COc1cc(C(C(=O)NCc2ccccc2)N(Cc2ccco2)C(=O)c2cnccn2)cc(OC)c1OC (centres undefined)	4	1.1	-14	1.1	0.24	1.1
COc1cc(C2c3c([nH]c(=O)[nH]c3=O)Nc3ccc4ccccc4c32)cc(OC)c1OC (centres undefined)	7	0.5	53*	0.6	nt	0.9
COc1cc(/C=C/C(=O)Oc2coc(CSc3ncccn3)cc2=O)cc(OC)c1OC	9	1	-3	1.2	1.1	1.3
C=CCn1c(=O)c(C(=O)Nc2ccccc2S(N)(=O)=O)c(O)c2ccccc21	13	0.8	24	1.1	0.00095	0.9
CC1CCCN(C(=O)C2(NC(=O)Nc3cccc(F)c3)CCCCC2)C1 (centres undefined)	1	0.9	8	1.1	-0.26	1.1
O=C(Nc1nnc(-c2ccc(F)cc2)o1)c1cc(Cl)sc1Cl	2	0.9	10	1.2	3.2*	1.2
CCSc1oc(-c2cccs2)nc1S(=O)(=O)c1ccccc1	6	1	4	2*	nt	1.7
COc1ccc([C@H]2[C@H](C(=O)OC(C)(C)C)N3N=Cc4ccccc4C3C23C(=O)c2ccccc2C3=O)cc1OC (some centres undefined)	3	0.7	33	0.7	nt	1.1
COc1ccccc1N(C(=O)CNS(=O)(=O)c1ccccc1)C(C(=O)NCc1ccco1)C(C)C (centres undefined)	4	1	3	1	nt	1.1
CCOC(=O)N1CCN(Cc2cc(Cl)c3cccnc3c2O)CC1	41	0.4	61*	0.4	-0.47	0.5
CCC(=O)NC(c1cccs1)c1cc([N+](=O)[O-])c2cccnc2c1O (centres undefined)	38	0.7	31	0.6	-0.93	1
CCOP(=O)(OCC)c1nc(-c2ccc(C)cc2)oc1NCc1ccccc1	-1	0.7	27	0.9	nt	0.9
CN1C(=O)C2(Nc3ccccc3-c3nc4ccccc4n32)c2ccccc21 (centres undefined)	1	0.2	84*	1	nt	0.9
O=C(COC(=O)/C=C/c1ccco1)Nc1ccc(F)cc1Cl	-3	1	5	1	-0.32	1
CCCn1cc(NC(=O)c2cc(-c3ccccc3)on2)cn1	2	0.9	8	0.9	5.6*	0.9
CC(=O)Oc1ccc2c(=O)c(Oc3ccccc3)c(C)oc2c1OC(C)=O	22	0.3	65*	0.7	2.2	0.3
NS(=O)(=O)c1ccc(CCNC(=O)CCCCCn2c(=S)[nH]c3ccc(Br)cc3c2=O)cc1	-1	0.9	7	1.1	0.28	1.1
O=C(CSC1=NCCS1)Nc1cccc(F)c1	7	0.9	12	1	0.11	1
SMILES	G6PDH counter	Diaph act CS	Diaph inh CS	PMI act hi M6P	ROMK mod	PMI activator
Cc1cccc(N2CCN(C(c3cccs3)c3nnnn3C(C)(C)C)CC2)c1C (centres undefined)	0	0.9	9	1	0.056	1
O=c1c(N2CCCCC2)coc2ccccc12	3	0.9	6	2*	-0.94	1.5
Cc1ccc(SCc2cc(=O)[nH]c(Nc3nc(C)c4ccc(C)cc4n3)n2)cc1	-22	0.8	22	2*	-0.046	1.5
NC(=S)n1[nH]c(-c2ccc([N+](=O)[O-])cc2)c(N=Nc2cccc([N+](=O)[O-])c2)c1=O	0	0.2	79*	1	0.33	0.9
Cc1ncc(CO)c(/C=N/NC(=O)c2cc(O)c(O)c(O)c2)c1O	2	0.4	60*	0.8	-0.72	0.4
COc1cc2nc(=S)n3[nH]c(CCn4c(C)nc5ccccc54)nc3c2cc1OC	-2	0.1	89*	1	nt	0.9
COc1cc(C2SC(C)C(=O)N2CCc2ccccc2)cc(OC)c1OC (centres undefined)	7	1	3	1.1	1.6	1.1
CC(C)CC(=O)N1CCC(O)(CS(=O)(=O)c2ccc(Cl)c(Cl)c2)CC1	0	1	1	1	-0.051	1.2
NC(=O)c1sc2nc3c(c(-c4ccco4)c2c1N)CCC3	-4	0.2	81*	1.6	0.45	1.2
CN(C)C=Nc1c(Br)cc(Br)c2nonc12	44	0.4	62*	0.3	nt	0.3
COc1cc2c(cc1NC(=O)C(C)Sc1ccc(C)cc1)oc1ccccc12 (centres undefined)	0	0.2	76*	0.8	nt	0.8
CCO[C@H]1OC(C(=O)N2CCN(C)CC2)=C[C@@H](c2ccc(C(F)(F)F)cc2)[C@@H]1CCCO	18	0.3	74*	1	nt	0.9
c1cncc(CSc2ccc(-c3ccc4c(c3)OCO4)nn2)c1	-3	1	-2	1.1	-0.14	1.3
Cc1cc(C)c(OC2(c3ccccc3)OC(=O)c3ccccc32)c(C)c1 (centres undefined)	9	0.9	10	0.9	nt	0.8
Cc1cccc(NCC(=O)c2c(N)n(C)c(=O)n(C)c2=O)c1C	22	0.8	21	0.4	0.91	0.9
COc1ccc(OCCn2c(=N)n(CCO)c3ccccc32)cc1	13	0.8	16	0.9	-1.2	0.9
CC(=O)O[C@]1(C(C)=O)CC[C@H]2[C@@H]3C[C@H](C)C4=CC(=O)CC[C@]4(C)[C@H]3CC[C@@]21C	15	0.8	17	0.9	-1.8	0.9
O=C1CC(=C2c3ccccc3-c3ccccc32)C(=O)N1CCCCN1CCN(c2ccccc2)CC1	0	1	-3	2.1*	0.25	1.5
Cc1sc(-c2cccnc2)nc1OC(=O)C1CC1	5	0.9	13	0.9	-0.042	0.8
CCOC(=O)/C(C#N)=C/c1cc2ccc(C)cc2nc1Cl	1	0.9	9	0.8	-0.17	0.8
CC1CCC(N(CCCN)Cc2ccco2)CC1C (centres undefined)	0	1.1	-11	1.1	-2.2	1.1
Nc1ccc(Cc2ccc(N)c(O)c2)cc1O	27	0.9	14	0.5	-1.6	0.9

Bioassay records: PubChem BioAssay, several laboratories
